# Assay results of several laboratories.
# Compare with care: the assays were run in different laboratories.
# PTGS1: Prostaglandin G/H synthase 1 (PTGS1, Ovis aries, UniProt P05979)
# Organic anion transporter 3: Organic anion transporter 3 (Mus musculus, UniProt O88909)
SMILES,target,observed,action,technique,notes,measurement,result
COc1ccc(-c2csc(=NN=Cc3c(C)ccc(C(C)C)c3O)n2-c2ccccc2Cl)cc1,PTGS1,enzyme activity,inhibitor,absorbance,,IC50,9.87 µM
COc1cc(C(=O)OCCCN2CCCN(CCCOC(=O)c3cc(OC)c(OC)c(OC)c3)CC2)cc(OC)c1OC,"Equilibrative nucleoside transporter 2 (Homo sapiens, UniProt Q14542)",transporter uptake,inhibitor,radiometric,oocytes,IC50,256 µM
Cn1c(=O)c2c(ncn2C)n(C)c1=O,Organic anion transporter 3,transporter uptake,inhibitor,radiometric,oocytes,IC50,7.5 µM
CC1(CN)CCN(c2cnc3c(Sc4ccncc4Cl)n[nH]c3n2)CC1,"Tyrosine-protein phosphatase non-receptor type 11 (PTPN11, Homo sapiens, UniProt Q06124)",enzyme activity,inhibitor,,,IC50,> 100 µM
N=c1c[n+](N2CCOCC2)[n-]o1,"NAD-dependent protein deacetylase sirtuin-3, mitochondrial (SIRT3, Homo sapiens, UniProt Q9NTG7)",enzyme activity,inhibitor,,,IC50,35 µM
O=c1cc(-c2ccc(O)cc2)oc2c([C@@H]3OC[C@H](O)[C@H](O)[C@H]3O)c(O)c([C@@H]3O[C@H](CO)[C@@H](O)[C@H](O)[C@H]3O)c(O)c12,"Calcium/calmodulin-dependent protein kinase type II subunit delta (CAMK2D, Homo sapiens, UniProt Q13557)",binding,,SPR,,Kd,140 µM
Nc1ncnc2c1ncn2[C@@H]1O[C@H](CO)[C@@H](O)[C@H]1O,Organic anion transporter 3,transporter uptake,inhibitor,radiometric,oocytes,IC50,930 µM
CCCC(=O)NCCCN1CCc2c([nH]c3ccc(Cl)cc23)C1,"Sodium-dependent serotonin transporter (SLC6A4, Homo sapiens, UniProt P31645)",transporter uptake,inhibitor,,,IC50,96.2 µM
CC(=O)N[C@H]1C(O)O[C@H](CO)[C@@H](O[C@@H]2O[C@H](CO)[C@H](O)[C@H](O)[C@H]2O)[C@@H]1O (stereo partly shown),"Galectin-7 (LGALS7, Homo sapiens, UniProt P47929)",binding,,ITC,,Kd,225 µM
COc1ccc(-n2c(-c3ccccc3)csc2=NN=Cc2c(C)ccc(C(C)C)c2O)cc1,PTGS1,enzyme activity,inhibitor,absorbance,,IC50,14.3 µM
